{"source": "ChEMBL document CHEMBL5252608", "about": "“Eremoxylarins D-J, Antibacterial Eremophilane Sesquiterpenes Discovered from an Endolichenic Strain of Xylaria hypoxylon” (J Nat Prod, 2023)", "type_in_all_cases": "functional", "key": {"Staphylococcus aureus [1]": {"system": "Staphylococcus aureus", "assay": "Antibacterial activity against methicillin resistant Staphylococcus aureus DSM 13661 assessed as bacterial growth inhibition incubated for 24 hrs by optical density based microplate reader analysis", "summary_of_the_method": "(§1)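 Broth microdilution per CLSI, in triplicate: compounds as 5 mg/mL DMSO stocks (gentamicin 10 mg/mL stock as positive control), serially diluted 1:2 in LB. Wells inoculated with 10⁶ CFU/mL, 24 h at 37 °C, solvent-only negative control. OD630 read before and after incubation. MIC taken as the lowest-concentration clear well, i.e. no visible growth.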"}, "Pseudomonas aeruginosa": {"system": "Pseudomonas aeruginosa", "assay": "Antibacterial activity against Pseudomonas aeruginosa CIP A22 assessed as bacterial growth inhibition incubated for 24 hrs by optical density based microplate reader analysis", "summary_of_the_method": "(§2)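 Broth microdilution in LB per CLSI, in triplicate; compounds dissolved in DMSO (stock 5 mg/mL; gentamicin stock 10 mg/mL as positive control), serially diluted 1:2. Wells inoculated with 10⁶ CFU/mL, incubated 24 h at 37 °C, with solvent as negative control. OD 630 nm read before and after incubation; MIC taken as the lowest-concentration clear well. Wells also plated on LB agar for 24 h at 37 °C.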"}, "Escherichia coli": {"system": "Escherichia coli", "assay": "Antibacterial activity against […] Escherichia coli CIP 54.8 assessed as bacterial growth inhibition incubated for 24 hrs by optical density based microplate reader analysis", "summary_of_the_method": "as §1"}, "[2]": {"system": "Staphylococcus epidermidis", "assay": "Antibacterial activity against Staphylococcus epidermidis CIP 53.124 assessed as bacterial growth inhibition incubated for 24 hrs by optical density based microplate reader analysis", "summary_of_the_method": "as §2"}, "Staphylococcus aureus [3]": {"system": "Staphylococcus aureus", "assay": "Antibacterial activity against Staphylococcus aureus CIP 53.156 assessed as bacterial growth inhibition incubated for 24 hrs by optical density based microplate reader analysis", "summary_of_the_method": "as §2"}, "Huh-7": {"system": "Huh-7", "assay": "Cytotoxicity against human Huh-7 cells assessed as cell growth inhibition measured after 24 hrs by MTS assay", "summary_of_the_method": "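Huh-7 cells (DMEM with glutaMAX-I, 10% FBS, 37 °C, 5% CO₂), 6×10^4 per well, allowed 16 h before 24 h exposure to increasing compound concentrations (DMSO stocks 100 mM). Viability by MTS, formazan absorbance at 490 nm; CC50 derived. Mean ± SEM of 3 experiments.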"}}}
{"compound": "GENTAMICIN", "values": [{"measurement": "MIC", "setting": "Staphylococcus aureus [1]", "result": 250, "unit": "µg/mL"}, {"measurement": "MIC", "setting": "Pseudomonas aeruginosa", "result": 1.95, "unit": "µg/mL"}, {"measurement": "MIC", "setting": "Escherichia coli", "result": 3.91, "unit": "µg/mL"}, {"measurement": "MIC", "setting": "[2]", "result": "> 250", "unit": "µg/mL"}, {"measurement": "MIC", "setting": "Staphylococcus aureus [3]", "result": 3.91, "unit": "µg/mL"}]}
{"compound": "C=C(C=O)[C@H]1CC=C2[C@H](OC(=O)/C(C)=C/C=C/CCCCC)CC[C@H](C(=O)O)[C@@]2(C)C1", "values": [{"measurement": "MIC", "setting": "Staphylococcus aureus [1]", "result": 3.1, "unit": "µg/mL"}, {"measurement": "MIC", "setting": "Pseudomonas aeruginosa", "result": "> 50", "unit": "µg/mL"}, {"measurement": "MIC", "setting": "Escherichia coli", "result": "> 50", "unit": "µg/mL"}, {"measurement": "MIC", "setting": "[2]", "result": 3.1, "unit": "µg/mL"}, {"measurement": "MIC", "setting": "Staphylococcus aureus [3]", "result": 1.56, "unit": "µg/mL"}, {"measurement": "CC50", "setting": "Huh-7", "result": 184, "unit": "µM"}]}
{"compound": "C=C(C=O)[C@H]1CC=C2[C@H](OC(=O)/C(C)=C/CCCCCCC)CC[C@H](C(=O)O)[C@@]2(C)C1", "values": [{"measurement": "MIC", "setting": "Staphylococcus aureus [1]", "result": 1.56, "unit": "µg/mL"}, {"measurement": "MIC", "setting": "Pseudomonas aeruginosa", "result": "> 50", "unit": "µg/mL"}, {"measurement": "MIC", "setting": "Escherichia coli", "result": "> 50", "unit": "µg/mL"}, {"measurement": "MIC", "setting": "[2]", "result": 1.56, "unit": "µg/mL"}, {"measurement": "MIC", "setting": "Staphylococcus aureus [3]", "result": 0.39, "unit": "µg/mL"}, {"measurement": "CC50", "setting": "Huh-7", "result": 48.1, "unit": "µM"}]}
